Results from ChEMBL document CHEMBL1142960, “Synthesis and structure-activity relationships for 2,4-dinitrobenzamide-5-mustards as prodrugs for the Escherichia coli nfsB nitroreductase in gene therapy” (J Med Chem, 2007).
Values after ≈ are worked out from the molar mass of the structure shown.

What was measured:
[1] = system: V79; assay: Clonogenic survival of 97% V79 NTRoua cells in co-cultures with 3% V79 NTRpuro cells after 5 hrs by MCL assay; format: functional, Cricetulus griseus
Summary of the method: (§1)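 Multicellular layer cocultures of 3% V79-NTRpuro activators and 97% V79oua NTR-ve targets (ouabain-resistant), exposed to prodrug for 5 h. MCLs were then trypsin-dissociated and plated in ouabain or puromycin selective media for clonogenic survival. C10 (10% survival) interpolated for activators and targets; AC/TC ratio derived. Mean with SEM or range over independent experiments.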

[2] = system: V79; assay: Clonogenic survival of 3% V79 NTRpuro cells in co-cultures with 97% V79 NTRoua after 5 hrs by MCL assay; format: functional, Cricetulus griseus; summary of the method: as §1
[3] = system: V79; assay: Antiproliferative activity against chinese hamster V79 NTRpuro cells after 18 hrs; format: functional, cell-based; settings: Cricetulus griseus, V79, 18 h
[4] = system: EMT6; assay: Antiproliferative activity against mouse wild type EMT6 NTR-ve cells after 18 hrs; format: functional, cell-based; settings: EMT6, 18 h
[5] = Solubility in alpha MEM; format: physicochemical
Summary of the method: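 Solubility (mM) in α-MEM with 5% fetal calf serum at ambient temperature, measured by HPLC.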

[6] = system: V79; assay: Selectivity ratio of IC50 for V79 NTR-ve cells to IC50 for V79 NTRpuro cells; format: functional, Cricetulus griseus
[7] = system: EMT6; assay: Antiproliferative activity against mouse EMT6 NTRpuro cells after 18 hrs; format: functional, cell-based; settings: EMT6, 18 h
[8] = Antiproliferative activity against human Skov3 NTRneo cells after 18 hrs; format: functional, cell-based; settings: SK-OV-3, 18 h
[9] = Toxicity in ip dosed CD1 nude mouse in sodium acetate; format: organism-based; settings: in vivo
Summary of the method: (§2)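 Maximum tolerated dose (MTD) determined in CD-1 nude mice after a single i.p. injection of prodrug, given in the vehicle named in each line.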

[10] = system: EMT6; assay: Antitumor activity against mixed mouse EMT6/EMT6 NTRpuro cells injected in CD1 nude mouse assessed as cell kill at 300 umol/kg, ip in acetate after 18 hrs; format: functional
[11] = Antiproliferative activity against human wild type Skov3 NTR-ve cells after 18 hrs; format: functional, cell-based
[12] = system: EMT6; assay: Selectivity ratio of IC50 for EMT6 NTR-ve cells to IC50 forEMT6 NTRpuro cells; format: functional, Mus musculus
[13] = system: WiDr; assay: Antiproliferative activity against human wild type WiDr NTR-ve cells after 18 hrs; format: functional, cell-based
[14] = Selectivity ratio of IC50 for Skov3 NTR-ve cells to IC50 for Skov3 NTRneo cells; format: functional, Homo sapiens
[15] = Partition coefficient at pH 7.4 by shake-flask method; format: physicochemical; settings: octanol/water
Summary of the method: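 Octanol-water partition coefficient by shake-flask at pH 7.4, reported with SEM.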

[16] = system: WiDr; assay: Antitumor activity against human 100% WiDr NTRneo tumor cells injected in CD1 nude mouse assessed as growth delay at 300 umol/kg, ip in acetate; format: functional
Summary of the method: (§3)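 WiDr-NTRneo tumours (100% NTR+ve, or 1:9 NTR+ve:NTR-ve mixtures) in CD-1 nude mice, given a single i.p. dose at MTD. Read-out is median growth delay to 15 mm mean diameter, plus tumours not palpable 100 days after treatment. Aziridine given at 200 µmol/kg as positive control in every experiment.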

[17] = system: V79; assay: Clonogenic survival of V79 NTRoua cells after 5 hrs by MCL assay; format: functional, Cricetulus griseus
[18] = system: V79; assay: Antiproliferative activity against chinese hamster wild-type V79 NTR-ve cells after 18 hrs; format: functional, cell-based; settings: Cricetulus griseus, V79, 18 h
[19] = system: WiDr; assay: Selectivity ratio of IC50 for WiDr NTR-ve cells to IC50 for WiDr NTRneo cells; format: functional, Homo sapiens
[20] = Stability in alpha MEM at 37 degC after 24 hrs; format: physicochemical; settings: read-out: Stability
Summary of the method: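 Percent parent compound remaining, by HPLC, after holding in α-MEM with 5% fetal calf serum at 37 °C for 24 h.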

[21] = system: WiDr; assay: Antiproliferative activity against human WiDr NTRneo cells after 18 hrs; format: functional, cell-based
[22] = Toxicity in ip dosed CD1 nude mouse in DMSO/PEG; format: organism-based; settings: in vivo; summary of the method: as §2
[23] = system: WiDr; assay: Antitumor activity against human 100% WiDr NTRneo tumor cells injected in CD1 nude mouse assessed as growth delay at 237 umol/kg, ip in DMSO/PEG; format: functional; summary of the method: as §3
[24] = system: EMT6; assay: Antitumor activity against mixed mouse EMT6/EMT6 NTRpuro cells injected in CD1 nude mouse assessed as cell kill at 237 umol/kg, ip in DMSO/PEG after 18 hrs; format: functional
[25] = system: EMT6; assay: Antitumor activity against mixed mouse EMT6/EMT6 NTRpuro cells injected in CD1 nude mouse assessed as cell kill at 560 umol/kg, ip in DMA/PEG after 18 hrs; format: functional
[26] = Toxicity in ip dosed CD1 nude mouse in DMA/PEG; format: organism-based; settings: in vivo; summary of the method: as §2
[27] = system: WiDr; assay: Antitumor activity against human 100% WiDr NTRneo tumor cells injected in CD1 nude mouse assessed as growth delay at 560 umol/kg, ip in DMA/PEG; format: functional; summary of the method: as §3
[28] = system: EMT6; assay: Antitumor activity against mixed mouse EMT6/EMT6 NTRpuro cells injected in CD1 nude mouse assessed as cell kill at 562 umol/kg, ip in DMSO/PEG after 18 hrs; format: functional
[29] = Toxicity in ip dosed CD1 nude mouse in DMSO; format: organism-based; settings: in vivo; summary of the method: as §2
[30] = system: WiDr; assay: Antitumor activity against human 10% WiDr NTRneo/ 90% WiDr tumor cells injected in CD1 nude mouse assessed as growth delay at >1330 umol/kg, ip in DMSO; format: functional; summary of the method: as §3
[31] = system: WiDr; assay: Antitumor activity against human 100% WiDr NTRneo tumor cells injected in CD1 nude mouse assessed as growth delay at >1330 umol/kg, ip in DMSO; format: functional; summary of the method: as §3
[32] = system: WiDr; assay: Antitumor activity against human 100% WiDr NTRneo tumor cells injected in CD1 nude mouse assessed as growth delay at 562 umol/kg, ip in DMSO/PEG; format: functional; summary of the method: as §3

| SMILES | Activity [1] | Activity [2] | IC50 [3] | IC50 [4] | solubility [5] | Ratio IC50 [6] | IC50 [7] | IC50 [8] | IC50 [11] | Ratio IC50 [12] | IC50 [13] | Ratio IC50 [14] | logD [15] | Activity [17] | IC50 [18] | Ratio IC50 [19] | remaining at 24 h [20] | IC50 [21] | MTD [22] | further results |
| --- | --- | --- | --- | --- | --- | --- | --- | --- | --- | --- | --- | --- | --- | --- | --- | --- | --- | --- | --- | --- |
| O=C(NCCN1CCOCC1)c1cc(N(CCCl)CCCl)c([N+](=O)[O-])cc1[N+](=O)[O-] | 3000 µM | 1500 µM | 130 µM | 242 µM | 5200 µM (≈ 2410 µg/mL) | 1.6 | 30 µM | 82 µM | 383 µM | 8.9 | 243 µM | 5 | 1.6 | 3500 µM | 201 µM | 1.7 | 100% | 149 µM | – | MTD [9]: 300 µmol/kg; LCK [10]: 0.07; Activity [16]: 27 days |
| O=C(NCC(O)CO)c1cc(N(CCI)CCI)c([N+](=O)[O-])cc1[N+](=O)[O-] (stereo unspecified) | 54 µM | 12.5 µM | 1 µM | 58 µM | 960 µM (≈ 584 µg/mL) | 100 | 0.12 µM | 0.56 µM | 97 µM | 482 | 64 µM | 172 | 1.79 | 245 µM | 114 µM | 90 | 90% | 0.82 µM | 237 µmol/kg | Activity [23]: 37 days; LCK [24]: 0.54 |
| O=C(NCC(O)CO)c1cc(N(CCCl)CCCl)c([N+](=O)[O-])cc1[N+](=O)[O-] (stereo unspecified) | 510 µM | 95 µM | 10 µM | 839 µM | 2900 µM (≈ 1230 µg/mL) | 135 | 1.14 µM | 5.1 µM | 1710 µM | 803 | 984 µM | 327 | 0.93 | 3500 µM | 1160 µM | 79 | 100% | 14 µM | – | LCK [25]: 1.49; MTD [26]: 560 µmol/kg; Activity [27]: 75 days |
| NC(=O)c1cc(N(CCBr)CCBr)c([N+](=O)[O-])cc1[N+](=O)[O-] | 4.6 µM | 3.3 µM | 0.18 µM | 48 µM | – | 302 | 0.04 µM | 0.33 µM | 58 µM | 1110 | 40 µM | 211 | 1.97 | >50 µM | 43 µM | 174 | 98% | 0.22 µM | > 1330 µmol/kg | LCK [28]: 4.17; MTD [29]: > 1330 µmol/kg; Activity [30]: 20 days; Activity [31]: >84 days; Activity [32]: >84 days |
